In assay [1] the test system is Androgen receptor (Homo sapiens), P10275 [T878A]. Put plainly: Agonist activity at human androgen receptor T877A mutant expressed in human CV1 cells assessed as induction of receptor-mediated transactivation by MMTV-luciferase reporter gene assay. It is filed as functional, cell-based. As to conditions: CV-1. An outline of the steps: (§1)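 CV1 cells seeded at 1.2 × 10⁵ per well in DMEM with 5% charcoal-stripped serum, CaPO₄-transfected 18 h later with MMTV-luciferase reporter, human AR (wild type or T877A) expression vector and CMV-β-galactosidase control. After 24 h, medium was replaced with compounds alone or R1881. Cells were harvested 96 h later. Luciferase was normalized to β-gal (RLU). Duplicates, repeated at least twice.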
A general note: Reporter assays use an easily measured gene product as a stand-in for the process of interest.

The next assay concerns PC-3. As to the kind of experiment: Cytotoxicity against human PC3 cells after 2 days. It is filed as functional, cell-based. Summed up: (§2)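 Cells seeded in triplicate in 6-well plates at 25 × 10³ (LNCaP) or 5 × 10³ (PC3) per well in medium with 5% FCS. After 2 days they were treated with DMSO or compounds, with medium and compound renewed every second/third day. Cells were counted on the indicated days and normalized to day 0. Atraric acid served as positive control.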

Assay [2] concerns Androgen receptor (Homo sapiens), P10275 [T878A]. Put plainly: Antagonist activity at human androgen receptor T877A mutant expressed in human CV1 cells assessed as inhibition of receptor-mediated transactivation at 1 uM by MMTV-luciferase reporter gene assay. As to conditions: CV-1. It is filed as functional, cell-based. An outline of the steps: (§3)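 CV1 cells in DMEM with 5% charcoal-stripped serum, transfected by CaPO₄ with MMTV-luciferase, wild-type or T877A human AR vector and CMV-β-galactosidase. Compounds were added together with the agonist R1881 24 h post-transfection. After a further 96 h, luciferase was read and normalized to β-gal activity as RLU. Duplicates, repeated at least twice. NBBS antagonist and DMSO served as controls.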

The target of another assay is T1, Androgen receptor (Homo sapiens, UniProt P10275).
T1 sequence (P10275 whole entry): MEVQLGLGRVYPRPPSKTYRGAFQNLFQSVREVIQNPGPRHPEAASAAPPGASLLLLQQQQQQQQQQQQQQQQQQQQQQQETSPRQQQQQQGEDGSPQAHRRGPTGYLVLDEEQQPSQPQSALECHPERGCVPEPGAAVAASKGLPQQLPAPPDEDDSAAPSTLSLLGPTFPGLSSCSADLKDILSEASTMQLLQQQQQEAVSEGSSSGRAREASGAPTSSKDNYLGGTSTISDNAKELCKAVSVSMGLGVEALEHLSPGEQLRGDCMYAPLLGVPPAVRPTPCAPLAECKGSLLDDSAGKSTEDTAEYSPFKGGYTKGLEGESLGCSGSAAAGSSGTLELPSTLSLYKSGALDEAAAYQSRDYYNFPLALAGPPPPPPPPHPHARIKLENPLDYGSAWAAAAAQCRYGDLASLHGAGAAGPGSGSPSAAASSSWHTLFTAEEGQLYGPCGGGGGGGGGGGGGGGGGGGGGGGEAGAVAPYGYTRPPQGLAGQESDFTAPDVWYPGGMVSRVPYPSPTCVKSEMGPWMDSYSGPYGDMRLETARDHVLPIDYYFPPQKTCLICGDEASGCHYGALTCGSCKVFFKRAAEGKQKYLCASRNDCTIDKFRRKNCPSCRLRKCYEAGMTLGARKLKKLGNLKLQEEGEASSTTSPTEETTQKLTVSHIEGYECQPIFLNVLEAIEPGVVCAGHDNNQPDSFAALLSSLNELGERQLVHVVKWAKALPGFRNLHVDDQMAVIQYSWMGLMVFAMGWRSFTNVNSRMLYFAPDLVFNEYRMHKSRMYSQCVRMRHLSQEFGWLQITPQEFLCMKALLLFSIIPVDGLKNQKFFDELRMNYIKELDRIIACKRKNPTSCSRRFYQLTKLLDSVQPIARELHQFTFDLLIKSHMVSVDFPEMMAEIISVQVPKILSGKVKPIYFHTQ
Put plainly: Antagonist activity at human androgen receptor expressed in human CV1 cells assessed as inhibition of receptor-mediated transactivation by MMTV-luciferase reporter gene assay. It is filed as functional, cell-based, CV-1.

Assay [3] deals with LNCaP. Put plainly: Induction of senescence in human LNCAP cells assessed as beta galactosidase activity after 3 days. It is filed as functional, cell-based.
Assay [4] deals with T2, Androgen receptor (Homo sapiens) (UniProt P10275).
T2 sequence (whole entry): T1 sequence (P10275 whole entry)
As to the kind of experiment: Antagonist activity at human androgen receptor expressed in human CV1 cells assessed as inhibition of receptor-mediated transactivation at 1 uM by MMTV-luciferase reporter gene assay. It is filed as functional, cell-based. As to conditions: CV-1. Summed up:
as §3

Assay [5] concerns the target T2, Androgen receptor (Homo sapiens). Put plainly: Agonist activity at human androgen receptor expressed in human CV1 cells assessed as induction of receptor-mediated transactivation by MMTV-luciferase reporter gene assay. It is filed as functional, cell-based. As to conditions: CV-1. An outline of the steps: as §1
For assay [6], the system named is LNCaP. Put plainly: Cytotoxicity against human LNCAP cells at 10 uM after 2 days. It is filed as functional, cell-based. An outline of the steps: as §2
Assay [7] has as its target T2, Androgen receptor (Homo sapiens). As to the kind of experiment: Antagonist activity at human androgen receptor in human LNCAP cells assessed as inhibition of PSA mRNA expression by RT-PCR. It is filed as functional, cell-based. An outline of the steps:
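LNCaP cells treated with or without androgens plus compounds at 10 µM. DMSO-treated cells served as control. PSA mRNA was normalized to beta-actin expression.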

Assay [8] has as its system Androgen receptor (Homo sapiens), P10275 [T878A]. As to the kind of experiment: Antagonist activity at human androgen receptor T877A mutant expressed in human CV1 cells assessed as inhibition of receptor-mediated transactivation by MMTV-luciferase reporter gene assay. As to conditions: CV-1. It is filed as functional, cell-based. Summed up: as §3

Consider eight molecules from ChEMBL document CHEMBL1250541, “20-Aminosteroids as a novel class of selective and complete androgen receptor antagonists and inhibitors of prostate cancer cell growth” (Bioorg Med Chem, 2010).

Molecules are shown by their SMILES. Calls of active or inactive are those of the source. The calls are words filed in the database; no cut-off is given here.

What is called IC50 is the midpoint of a concentration-inhibition curve.

Chain of Androgen receptor (Homo sapiens), P10275 [T878A] (P10275 whole entry T878A): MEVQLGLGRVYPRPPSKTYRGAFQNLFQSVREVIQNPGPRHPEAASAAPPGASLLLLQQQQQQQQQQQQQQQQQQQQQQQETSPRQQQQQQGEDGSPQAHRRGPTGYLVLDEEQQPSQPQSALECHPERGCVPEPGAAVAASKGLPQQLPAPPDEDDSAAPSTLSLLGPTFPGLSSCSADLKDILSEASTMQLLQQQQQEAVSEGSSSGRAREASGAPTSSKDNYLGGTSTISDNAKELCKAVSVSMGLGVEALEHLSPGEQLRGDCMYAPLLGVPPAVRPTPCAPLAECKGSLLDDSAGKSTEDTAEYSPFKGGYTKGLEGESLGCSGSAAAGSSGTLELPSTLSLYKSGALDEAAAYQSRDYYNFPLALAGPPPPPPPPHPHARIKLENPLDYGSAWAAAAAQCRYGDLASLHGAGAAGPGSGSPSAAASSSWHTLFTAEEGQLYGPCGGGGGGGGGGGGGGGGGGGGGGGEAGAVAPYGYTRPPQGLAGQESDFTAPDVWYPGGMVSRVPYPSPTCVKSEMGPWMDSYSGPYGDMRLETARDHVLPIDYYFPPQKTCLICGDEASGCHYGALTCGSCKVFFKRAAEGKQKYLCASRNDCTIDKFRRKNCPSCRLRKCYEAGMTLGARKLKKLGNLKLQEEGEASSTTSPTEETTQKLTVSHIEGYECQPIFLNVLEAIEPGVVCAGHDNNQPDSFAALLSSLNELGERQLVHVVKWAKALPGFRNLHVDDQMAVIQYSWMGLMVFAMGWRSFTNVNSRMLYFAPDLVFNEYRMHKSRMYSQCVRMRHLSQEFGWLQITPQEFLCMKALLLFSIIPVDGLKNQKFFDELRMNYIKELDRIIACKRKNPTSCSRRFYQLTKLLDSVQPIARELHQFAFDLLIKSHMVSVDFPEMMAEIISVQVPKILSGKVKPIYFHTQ

On to `C[C@]12CC[C@H]3[C@@H](CC=C4C[C@@H](O)CC[C@@]43C)[C@@H]1CC[C@@H]2[C@]1(C)CC=CC(=O)N1`, for which the outcome (in assay [1]; in the assay on PC-3; in assay [5]) was inactive. In addition, the result (in assay [2]; in the assay on LNCaP [3]; in assay [4]; with LNCaP [6]; in [7]) was Active. Also, the IC50 at Androgen receptor stood at 3 µM.
Regarding `C=CC(C)[C@@](C)(N)[C@H]1CC[C@H]2[C@@H]3CC=C4C[C@@H](O)CC[C@]4(C)[C@H]3CC[C@@]21C` (some centres undefined), the result in assay [1] was Active. Moreover, the outcome in [5] was inactive.
In the same order, the values of `C=CC[C@](C)(N)[C@H]1CC[C@H]2[C@@H]3CC=C4C[C@@H](O)CC[C@]4(C)[C@H]3CC[C@@]21C` are “Active” and “inactive”.
For `C=CC[C@@](C)(N)[C@H]1CC[C@H]2[C@@H]3CC=C4C[C@@H](O)CC[C@]4(C)[C@H]3CC[C@@]21C` the same measures were “Active” and “inactive”.
Turning to `C[C@]12CC[C@H]3[C@@H](CC=C4C[C@@H](O)CC[C@@]43C)[C@@H]1CC[C@@H]2[C@@]1(C)CC=CC(=O)N1`, the outcome in assay [1] and in [5] was inactive. Also, the IC50 on Androgen receptor came to 2 µM. In addition, the result in assay [8] and in assay [7] was Active.
Consider `COC(=O)c1c(C)cc(O)c(C)c1O`, for which the outcome in the assay on LNCaP [6] was Active.
For the molecule `C[C@]12CC[C@H]3[C@@H](CCC4=CC(=O)CC[C@@]43C)[C@@H]1CC[C@@H]2[C@]1(C)CC=CC(=O)N1`, the IC50 at Androgen receptor was determined as 0.5 µM. The outcome in assay [5] was inactive.
With `C[C@]12CC[C@H]3[C@@H](CC=C4C[C@@H](O)CC[C@@]43C)[C@@H]1CC[C@@H]2[C@](C)(N)Cc1ccccc1`, the outcome in assay [5] was inactive.
